# Test results reported in ChEMBL document CHEMBL5653622 (Oncotarget, 2016).
# Activity calls are given as the source filed them. The rule behind the calls is not given here.
# Columns and labels:
# [1] = target: Misshapen-like kinase 1 (Homo sapiens) (UniProt Q8N4C8); assay: Inhibition of human MINK1 assessed as remaining activity at 10 uM in presence of ATP by radiometric kinase assay relative to control
# [2] = Half life in BALB/C mouse spleen at 10 mg/kg, po by LC/MS-MS analysis; assay type: ADME, organism-based
# Summary of the method: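 Female BALB/c mice received a single bolus of 10mg/kg, either i.v. or p.o. The oral vehicle was DPTW (10% DMSO, 20% PEG400, 5% Tween 80, 65% water). Plasma and spleen homogenates were extracted with methanol containing internal standards. Drug levels were measured by LC/MS-MS, and pharmacokinetic parameters were calculated from the concentration-time profiles.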
# [3] = AUC (0 to infinity) in BALB/C mouse spleen at 10 mg/kg, po by LC/MS-MS analysis; assay type: ADME, organism-based
# [4] = target: Serine/threonine-protein kinase MARK2 (Homo sapiens) (UniProt Q7KZI7); assay: Inhibition of human MARK2 assessed as remaining activity at 10 uM in presence of ATP by radiometric kinase assay relative to control
# [5] = target: Ribosomal protein S6 kinase beta-1 (Homo sapiens) (UniProt P23443); assay: Inhibition of human S6K1 assessed as remaining activity at 10 uM in presence of ATP by radiometric kinase assay relative to control
# [6] = Toxicity in Emu-Myc driven transgenic mouse transplant model of B-cell lymphoma assessed as change in water consumption at 150 mg/kg, po administered for 9 days; assay type: organism-based; details: in vivo, 216 h, time 9 day
# [7] = target: Serine/threonine-protein kinase BRSK1 (Homo sapiens, UniProt Q8TDC3); assay: Inhibition of human BRSK1 by FRET based Z-LYTE kinase assay
# [8] = Cmax in BALB/C mouse spleen at 10 mg/kg, iv by LC/MS-MS analysis; assay type: ADME, organism-based
# Summary of the method: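 Female BALB/c mice received a single 10mg/kg bolus i.v. or p.o. Plasma (and spleen homogenate) extracted with methanol containing internal standards. Concentrations were measured by LC/MS-MS and PK parameters calculated with modelling software.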
# [9] = target: Ephrin type-B receptor 1 (Homo sapiens) (UniProt P54762); assay: Inhibition of human EPH-B1 assessed as remaining activity at 10 uM in presence of ATP by radiometric kinase assay relative to control
# [10] = target: Mitogen-activated protein kinase 12 (Homo sapiens) (UniProt P53778); assay: Inhibition of human p38g MAPK assessed as remaining activity at 10 uM in presence of ATP by radiometric kinase assay relative to control
# [11] = target: High affinity nerve growth factor receptor (Homo sapiens) (UniProt P04629); assay: Inhibition of human TrkA assessed as remaining activity at 10 uM in presence of ATP by radiometric kinase assay relative to control
# [12] = target: Serine/threonine-protein kinase 26 (Homo sapiens) (UniProt Q9P289); assay: Inhibition of human MST4 assessed as remaining activity at 10 uM in presence of ATP by radiometric kinase assay relative to control
# [13] = target: MAP/microtubule affinity-regulating kinase 3 (Homo sapiens, UniProt P27448); assay: Inhibition of human MARK3 at 10 uM in presence of ATP by radiometric kinase assay relative to control
# [14] = target: Glycogen synthase kinase-3 beta (Homo sapiens) (UniProt P49841); assay: Inhibition of human GSK3b assessed as remaining activity at 10 uM in presence of ATP by radiometric kinase assay relative to control
# [15] = target: T1, Ribosomal protein S6 kinase alpha-3 (Homo sapiens, UniProt P51812); assay: Inhibition of human RSK2 at 10 uM in presence of ATP by radiometric kinase assay relative to control
# [16] = target: cAMP-dependent protein kinase (PKA) (Homo sapiens) (UniProt P22694+P17612+P22612); assay: Inhibition of human PKA assessed as remaining activity at 10 uM in presence of ATP by radiometric kinase assay relative to control; assay type: protein assay
# [17] = target: Interleukin-1 receptor-associated kinase 4 (Homo sapiens) (UniProt Q9NWZ3); assay: Inhibition of human IRAK4 assessed as remaining activity at 10 uM in presence of ATP by radiometric kinase assay relative to control
# [18] = target: Tyrosine-protein kinase JAK2 (Homo sapiens) (UniProt O60674); assay: Inhibition of human JAK2 assessed as remaining activity at 10 uM in presence of ATP by radiometric kinase assay relative to control
# [19] = target: Dual specificity mitogen-activated protein kinase kinase 2 (Homo sapiens) (UniProt P36507); assay: Inhibition of human MKK2 assessed as remaining activity at 10 uM in presence of ATP by radiometric kinase assay relative to control
# [20] = target: Dual specificity tyrosine-phosphorylation-regulated kinase 2 (Homo sapiens) (UniProt Q92630); assay: Inhibition of human DYRK2 assessed as remaining activity at 10 uM in presence of ATP by radiometric kinase assay relative to control
# [21] = target: Calcium/calmodulin-dependent protein kinase kinase 2 (Homo sapiens) (UniProt Q96RR4); assay: Inhibition of human CAMKKb assessed as remaining activity at 10 uM in presence of ATP by radiometric kinase assay relative to control
# [22] = target: Tyrosine-protein kinase ZAP-70 (Homo sapiens) (UniProt P43403); assay: Inhibition of human ZAP70 assessed as remaining activity at 10 uM in presence of ATP by radiometric kinase assay relative to control
# [23] = target: MAP/microtubule affinity-regulating kinase 4 (Homo sapiens) (UniProt Q96L34); assay: Inhibition of human MARK4 assessed as remaining activity at 10 uM in presence of ATP by radiometric kinase assay relative to control
# [24] = target: Mitogen-activated protein kinase 13 (Homo sapiens) (UniProt O15264); assay: Inhibition of human p38d MAPK assessed as remaining activity at 10 uM in presence of ATP by radiometric kinase assay relative to control
# [25] = target: T1, Ribosomal protein S6 kinase alpha-3; assay: Inhibition of human RSK2 assessed as remaining activity at 10 uM in presence of ATP by radiometric kinase assay relative to control
# [26] = target: Testis-specific serine/threonine-protein kinase 1 (Homo sapiens) (UniProt Q9BXA7); assay: Inhibition of human TSSK1 assessed as remaining activity at 10 uM in presence of ATP by radiometric kinase assay relative to control
# [27] = Toxicity in CRTac:Ncr-Fox1 mouse xenografted with human HT-29 cells assessed as body weight at 150 mg/kg, po administered for 10 days in presence of irinotecan relative to control; assay type: organism-based; details: in vivo, 240 h, time 10 day
# SW-620 = assay: Induction of apoptosis in human SW620 cells assessed as increased in cleaved PARP in presence of SN38 by Western blotting analysis; assay type: functional, cell-based
# [28] = target: MAP kinase-interacting serine/threonine-protein kinase 1 (Homo sapiens) (UniProt Q9BUB5); assay: Inhibition of human MNK1 assessed as remaining activity at 10 uM in presence of ATP by radiometric kinase assay relative to control
# T1 sequence (P51812 whole entry): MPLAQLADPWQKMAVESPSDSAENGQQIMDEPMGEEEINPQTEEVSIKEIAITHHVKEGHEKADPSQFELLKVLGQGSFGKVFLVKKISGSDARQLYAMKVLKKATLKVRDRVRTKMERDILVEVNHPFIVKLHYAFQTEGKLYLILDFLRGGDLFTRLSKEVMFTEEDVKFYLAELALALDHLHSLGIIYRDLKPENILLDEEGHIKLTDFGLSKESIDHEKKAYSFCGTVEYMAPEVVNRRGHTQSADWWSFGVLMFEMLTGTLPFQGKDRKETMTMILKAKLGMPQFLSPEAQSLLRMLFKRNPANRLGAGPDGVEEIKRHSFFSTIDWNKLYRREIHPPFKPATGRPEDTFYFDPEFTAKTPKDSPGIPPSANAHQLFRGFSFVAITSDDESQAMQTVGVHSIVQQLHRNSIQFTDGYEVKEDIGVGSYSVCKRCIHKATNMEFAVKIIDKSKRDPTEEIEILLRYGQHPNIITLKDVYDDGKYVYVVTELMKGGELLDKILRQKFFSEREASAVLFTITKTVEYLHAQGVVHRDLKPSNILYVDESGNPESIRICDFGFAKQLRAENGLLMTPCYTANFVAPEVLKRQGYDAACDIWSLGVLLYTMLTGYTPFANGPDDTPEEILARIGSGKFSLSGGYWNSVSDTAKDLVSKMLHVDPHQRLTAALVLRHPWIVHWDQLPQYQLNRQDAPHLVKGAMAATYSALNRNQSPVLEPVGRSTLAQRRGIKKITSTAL
# Sequence of Ephrin type-B receptor 1 (Homo sapiens) (P54762 whole entry): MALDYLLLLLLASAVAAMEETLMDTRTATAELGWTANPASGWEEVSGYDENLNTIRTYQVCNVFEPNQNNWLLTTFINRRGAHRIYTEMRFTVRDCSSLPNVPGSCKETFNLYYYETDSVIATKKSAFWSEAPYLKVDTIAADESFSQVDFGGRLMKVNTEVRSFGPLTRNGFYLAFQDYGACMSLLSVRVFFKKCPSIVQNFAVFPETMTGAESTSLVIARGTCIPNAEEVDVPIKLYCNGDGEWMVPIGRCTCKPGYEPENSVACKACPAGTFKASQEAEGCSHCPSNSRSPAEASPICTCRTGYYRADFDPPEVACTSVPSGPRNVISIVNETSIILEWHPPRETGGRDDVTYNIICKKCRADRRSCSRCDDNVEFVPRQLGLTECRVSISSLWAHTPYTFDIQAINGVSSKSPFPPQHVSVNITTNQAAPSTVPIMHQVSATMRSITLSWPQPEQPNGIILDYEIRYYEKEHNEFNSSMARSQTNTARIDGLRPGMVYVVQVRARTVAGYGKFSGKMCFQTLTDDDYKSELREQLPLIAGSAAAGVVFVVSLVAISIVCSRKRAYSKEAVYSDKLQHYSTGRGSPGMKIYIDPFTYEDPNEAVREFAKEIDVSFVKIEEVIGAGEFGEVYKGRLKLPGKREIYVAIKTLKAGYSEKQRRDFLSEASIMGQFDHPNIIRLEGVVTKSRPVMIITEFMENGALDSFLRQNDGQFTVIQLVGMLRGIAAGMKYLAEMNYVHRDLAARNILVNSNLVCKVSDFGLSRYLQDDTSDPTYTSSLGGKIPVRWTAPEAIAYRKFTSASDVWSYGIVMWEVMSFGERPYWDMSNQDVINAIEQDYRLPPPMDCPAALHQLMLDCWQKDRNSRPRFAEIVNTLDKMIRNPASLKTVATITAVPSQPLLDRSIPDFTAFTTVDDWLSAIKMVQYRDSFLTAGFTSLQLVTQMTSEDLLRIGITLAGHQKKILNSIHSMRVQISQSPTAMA
# Sequence of Mitogen-activated protein kinase 13 (Homo sapiens) (O15264 whole entry): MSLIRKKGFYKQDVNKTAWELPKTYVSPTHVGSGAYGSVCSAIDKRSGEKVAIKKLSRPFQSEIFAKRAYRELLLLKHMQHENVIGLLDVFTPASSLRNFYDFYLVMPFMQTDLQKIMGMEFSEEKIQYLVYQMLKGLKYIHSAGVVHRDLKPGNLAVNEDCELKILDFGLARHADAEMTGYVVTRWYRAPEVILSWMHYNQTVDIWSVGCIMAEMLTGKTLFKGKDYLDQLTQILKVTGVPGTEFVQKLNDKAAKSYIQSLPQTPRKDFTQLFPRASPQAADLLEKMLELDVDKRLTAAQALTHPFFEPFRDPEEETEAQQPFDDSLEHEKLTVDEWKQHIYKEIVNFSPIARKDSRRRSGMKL
# Sequence of Calcium/calmodulin-dependent protein kinase kinase 2 (Homo sapiens) (Q96RR4 2-588 limits assumed): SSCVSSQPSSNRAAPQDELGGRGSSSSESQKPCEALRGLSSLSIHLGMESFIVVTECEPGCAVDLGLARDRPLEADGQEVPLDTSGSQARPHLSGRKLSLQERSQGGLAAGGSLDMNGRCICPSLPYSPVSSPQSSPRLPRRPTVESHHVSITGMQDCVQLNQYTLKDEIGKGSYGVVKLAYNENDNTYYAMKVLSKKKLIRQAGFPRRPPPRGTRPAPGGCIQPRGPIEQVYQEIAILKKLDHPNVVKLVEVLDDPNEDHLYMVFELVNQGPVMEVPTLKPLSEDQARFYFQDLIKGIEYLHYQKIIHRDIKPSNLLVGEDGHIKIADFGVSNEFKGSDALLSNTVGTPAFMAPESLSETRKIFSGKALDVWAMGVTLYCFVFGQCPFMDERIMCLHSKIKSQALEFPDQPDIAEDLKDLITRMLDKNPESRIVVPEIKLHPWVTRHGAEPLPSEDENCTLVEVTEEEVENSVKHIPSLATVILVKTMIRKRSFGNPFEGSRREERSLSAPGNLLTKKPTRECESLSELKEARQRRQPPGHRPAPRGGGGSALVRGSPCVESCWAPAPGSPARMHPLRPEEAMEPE
# Sequence of Interleukin-1 receptor-associated kinase 4 (Homo sapiens) (Q9NWZ3 whole entry): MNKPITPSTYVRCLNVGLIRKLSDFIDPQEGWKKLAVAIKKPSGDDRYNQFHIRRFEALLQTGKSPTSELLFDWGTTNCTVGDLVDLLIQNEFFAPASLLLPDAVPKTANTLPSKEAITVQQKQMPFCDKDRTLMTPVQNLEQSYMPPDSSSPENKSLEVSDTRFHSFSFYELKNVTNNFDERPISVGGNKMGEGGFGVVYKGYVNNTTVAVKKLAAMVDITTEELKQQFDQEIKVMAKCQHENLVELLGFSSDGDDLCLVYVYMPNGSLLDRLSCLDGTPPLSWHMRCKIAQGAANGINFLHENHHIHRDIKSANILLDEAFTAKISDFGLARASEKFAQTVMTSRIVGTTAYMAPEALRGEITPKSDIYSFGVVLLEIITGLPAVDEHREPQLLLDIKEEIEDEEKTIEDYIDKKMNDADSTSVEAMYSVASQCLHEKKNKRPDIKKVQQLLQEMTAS
# Sequence of Tyrosine-protein kinase ZAP-70 (Homo sapiens) (P43403 whole entry): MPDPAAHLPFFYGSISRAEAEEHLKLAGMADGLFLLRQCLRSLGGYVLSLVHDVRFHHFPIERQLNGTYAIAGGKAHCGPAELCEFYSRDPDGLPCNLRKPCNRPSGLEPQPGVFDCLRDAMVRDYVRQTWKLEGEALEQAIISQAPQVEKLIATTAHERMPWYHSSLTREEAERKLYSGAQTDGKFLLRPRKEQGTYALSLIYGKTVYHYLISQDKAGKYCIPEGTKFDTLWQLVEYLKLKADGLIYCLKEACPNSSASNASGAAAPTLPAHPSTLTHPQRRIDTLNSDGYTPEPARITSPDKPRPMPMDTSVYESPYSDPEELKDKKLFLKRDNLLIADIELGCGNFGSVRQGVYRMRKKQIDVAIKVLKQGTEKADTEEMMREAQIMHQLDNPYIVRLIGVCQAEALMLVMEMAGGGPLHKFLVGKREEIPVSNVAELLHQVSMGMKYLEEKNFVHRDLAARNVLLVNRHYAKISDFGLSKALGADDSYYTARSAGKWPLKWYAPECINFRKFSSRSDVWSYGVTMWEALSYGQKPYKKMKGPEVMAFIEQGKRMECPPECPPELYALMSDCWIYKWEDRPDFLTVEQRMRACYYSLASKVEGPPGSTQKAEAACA
# Sequence of High affinity nerve growth factor receptor (Homo sapiens) (P04629 33-796 limits assumed): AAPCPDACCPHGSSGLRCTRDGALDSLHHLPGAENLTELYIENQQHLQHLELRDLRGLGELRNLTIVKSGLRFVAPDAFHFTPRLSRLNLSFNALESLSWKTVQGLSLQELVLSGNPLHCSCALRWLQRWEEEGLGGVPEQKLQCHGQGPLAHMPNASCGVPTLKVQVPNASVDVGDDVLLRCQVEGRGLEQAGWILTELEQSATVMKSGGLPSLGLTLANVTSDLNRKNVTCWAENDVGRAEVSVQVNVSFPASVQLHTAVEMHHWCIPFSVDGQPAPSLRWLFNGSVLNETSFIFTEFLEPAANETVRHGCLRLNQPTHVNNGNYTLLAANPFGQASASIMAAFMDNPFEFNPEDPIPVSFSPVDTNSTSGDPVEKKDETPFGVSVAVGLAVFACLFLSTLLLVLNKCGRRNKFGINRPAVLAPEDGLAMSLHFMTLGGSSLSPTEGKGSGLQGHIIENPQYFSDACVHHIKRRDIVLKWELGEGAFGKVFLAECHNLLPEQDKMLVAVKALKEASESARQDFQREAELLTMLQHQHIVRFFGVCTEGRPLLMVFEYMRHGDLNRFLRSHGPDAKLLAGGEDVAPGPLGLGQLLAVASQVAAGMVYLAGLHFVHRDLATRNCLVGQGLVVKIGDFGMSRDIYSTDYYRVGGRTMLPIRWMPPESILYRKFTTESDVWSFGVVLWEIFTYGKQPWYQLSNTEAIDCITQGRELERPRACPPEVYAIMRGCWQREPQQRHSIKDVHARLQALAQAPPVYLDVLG
# Sequence of Ribosomal protein S6 kinase beta-1 (Homo sapiens) (P23443 whole entry, looked up): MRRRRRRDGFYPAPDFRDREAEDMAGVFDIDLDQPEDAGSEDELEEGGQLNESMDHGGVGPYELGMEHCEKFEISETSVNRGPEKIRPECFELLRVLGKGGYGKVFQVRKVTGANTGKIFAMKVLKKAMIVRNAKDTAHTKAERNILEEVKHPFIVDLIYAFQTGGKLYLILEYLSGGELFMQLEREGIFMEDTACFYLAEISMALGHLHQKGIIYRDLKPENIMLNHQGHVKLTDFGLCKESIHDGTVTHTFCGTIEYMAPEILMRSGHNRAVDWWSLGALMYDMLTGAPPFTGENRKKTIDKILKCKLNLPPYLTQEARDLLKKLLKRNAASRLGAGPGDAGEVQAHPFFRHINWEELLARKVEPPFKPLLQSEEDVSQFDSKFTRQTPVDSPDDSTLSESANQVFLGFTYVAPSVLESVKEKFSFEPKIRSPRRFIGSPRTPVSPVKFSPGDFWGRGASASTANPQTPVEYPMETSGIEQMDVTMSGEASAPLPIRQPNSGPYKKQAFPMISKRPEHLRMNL
smiles,measurement,setting,value
N#Cc1cnc(Nc2cc(NC[C@H]3CNCCO3)c(C(F)(F)F)cn2)cn1 [SRA-737],Activity,[1],44%
same,half-life,[2],3.11 h
same,AUC(0-inf),[3],223 µM·h
same,Activity,[4],21%
same,Activity,[5],52%
same,Activity,[6],Non-Toxic
same,IC50,[7],1660 nM
same,Cmax,[8],44.7 µM
same,Activity,[9],111%
same,Activity,[10],95%
same,Activity,[11],31%
same,Activity,[12],44%
same,inhibition,[13],87%
same,Activity,[14],47%
same,inhibition,[15],81%
same,Activity,[16],93%
same,Activity,[17],73%
same,Activity,[18],37%
same,Activity,[19],61%
same,Activity,[20],61%
same,Activity,[21],73%
same,Activity,[22],93%
same,Activity,[23],39%
same,Activity,[24],54%
same,Activity,[25],19%
same,Activity,[26],53%
same,Activity,[27],98%
same,Activity,SW-620,Active
same,Activity,[28],62%
